Compound activity as filed in PubChem.
In the library only some 2.7% were active in any assay of this set; here they are far more common.
S100A4 MyoIIA – inhibitors of human S100A4 binding to myosin IIA peptide. S100A4/TAMRA-MyoIIA peptide fluorescence polarization. actives 0.14% (n = 360,000). P26447. AID 652163. inhibition, % at 10.7 µM;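 active = mean inhibition of at least 70% across replicates, with every replicate also reaching that level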
Target sequence (P26447 whole entry, looked up): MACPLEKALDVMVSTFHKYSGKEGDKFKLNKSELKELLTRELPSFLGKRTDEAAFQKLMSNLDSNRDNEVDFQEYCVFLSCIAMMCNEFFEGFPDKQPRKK
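Assay system: human S100A4 monomer with TAMRA-labelled myosin IIA peptide / Buffer or medium: Calcium-containing HEPES buffer, pH 7.2 / Reagent: TAMRA-labelled myosin IIA heavy-chain peptide probe, 5 nM / Compound: one dose per compound / Timing: polarization read 5 min after assay mix addition, stable 5–60 min / Benchmarks: neutral control DMSO, positive control TFP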
CaV13 FRET inh – Disruptors of the CACNA1D IQ motif to Ca2+-dependent inactivation inhibitor domain association, primary screening, Förster resonance energy transfer in intact living …; HEK cells, CFP/YFP FRET ICDI-IQ, plate reader, 10 min; percent FRET-ratio fall versus neutral wells; inhibition, % at 12.3 µM; actives 0.098% (n = 340,000); AID 743397;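 active = mean replicate inhibition of at least 30% and at least 1% of replicates passing that level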;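 note: 0% = median of the neutral control wells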
DENV2 CPE rescue – inhibitors of DENV2 cytopathic effect; DENV2-infected cells, cytopathic effect rescue, plate reader; CPE inhibition, % at 9.99 µM; actives 1.7% (n = 350,000); in the data active = CPE inhibition above about 20%, passing the limit was not always enough; tested in BHK-21 cells;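 note: 0% = median of neutral control wells and 100% = median of positive control wells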
SIRT5 block – inhibitors of human sirtuin-5 desuccinylase; Purified SirT5, succinyl-peptide AMC, trypsin-coupled fluorescence; inhibition, % at 15 µM; actives 1.1% (n = 330,000); AID 652115; in the data active = inhibition above about 15%
MLL AF4-AF9 inh – blocks AF4 peptide binding to human AF9; P42568; AlphaScreen, biotin-AF4 peptide binding to FLAG-AF9; inhibition, % at 10 µM; actives 0.47% (n = 350,000); AID 651704;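 active = every replicate reaching a set inhibition limit, whatever the replicate mean, cut at about 25% in these data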;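 note: 0% = plate neutral control median and 100% = total signal loss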
Target sequence (P42568 whole entry, looked up): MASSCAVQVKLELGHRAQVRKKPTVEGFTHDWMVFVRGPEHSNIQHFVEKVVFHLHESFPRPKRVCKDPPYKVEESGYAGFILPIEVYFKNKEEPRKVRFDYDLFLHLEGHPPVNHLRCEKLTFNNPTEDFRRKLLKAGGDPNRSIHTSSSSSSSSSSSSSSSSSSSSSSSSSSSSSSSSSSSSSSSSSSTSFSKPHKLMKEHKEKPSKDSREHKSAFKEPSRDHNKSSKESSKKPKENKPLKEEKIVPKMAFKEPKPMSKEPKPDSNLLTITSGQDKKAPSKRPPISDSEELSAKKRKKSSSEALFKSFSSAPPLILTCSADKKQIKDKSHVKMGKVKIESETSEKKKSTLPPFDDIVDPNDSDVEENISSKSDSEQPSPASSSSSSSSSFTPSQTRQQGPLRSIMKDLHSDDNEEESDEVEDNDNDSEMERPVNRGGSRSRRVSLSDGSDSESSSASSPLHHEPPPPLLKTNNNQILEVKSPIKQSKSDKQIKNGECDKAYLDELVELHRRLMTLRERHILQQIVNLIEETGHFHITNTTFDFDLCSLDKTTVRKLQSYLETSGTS
* marks the source's active call; other numbers are inactive results; . = no result given.

SMILES | S100A4 MyoIIA | CaV13 FRET inh | DENV2 CPE rescue | SIRT5 block | MLL AF4-AF9 inh
COc1ccc(S(=O)(=O)N(C)C[C@H]2Oc3ccc(NC(=O)Nc4ccc(F)cc4)cc3C(=O)N([C@H](C)CO)C[C@H]2C)cc1 | -8 | . | -6 | 21* | 1
CC12CCCC(C(C#N)C(N)=O)(C1)NC(=O)C2C#N (configuration not stated) | 2 | -9 | -1 | 20* | -6
O=C(C[C@@H]1CC[C@H](NC(=O)c2ccncc2)[C@@H](CO)O1)NCCc1ccncc1 | -1 | . | -2 | -2 | -1
C[C@@H]1CCCCO[C@@H](CN(C)C(=O)CCCN(C)C)[C@H](C)CN([C@@H](C)CO)C(=O)c2cc(NS(=O)(=O)c3cccs3)ccc2O1 | 1 | . | . | -3 | -1
CCN1[C@@H]2c3ccc(-c4ccccc4)c(=O)n3C[C@@H]2[C@@H](CO)[C@@H]1C(=O)NCc1ccccc1 | 1 | . | -3 | 22* | 2
Cc1noc(C)c1S(=O)(=O)N(C)C[C@H]1OCCCC[C@H](C)Oc2ccc(N(C)C)cc2C(=O)N([C@@H](C)CO)C[C@@H]1C | 4 | . | -1 | -1 | 8
COc1ccc(CN(C)C[C@@H]2OCCCC[C@H](C)Oc3ccc(NC(=O)Cc4ccccc4)cc3C(=O)N([C@@H](C)CO)C[C@H]2C)cc1 | . | . | 27* | . | .
C[C@H](CO)N1C[C@H](C)[C@@H](CN(C)S(=O)(=O)c2ccc(F)cc2)Oc2cc(-c3cccc(F)c3)ccc2S1(=O)=O | 17 | . | -5 | 17* | -4
C=CCNC(=O)[C@H]1[C@@H]2C(=O)O[C@@H](c3ccccc3)[C@@H](c3ccccc3)N2[C@@H](c2ccccc2OCCO)[C@]12C(=O)N(C(=O)OCCOC)c1ccccc12 | 0 | . | -3 | 13 | 0
C[C@@H]1CN([C@H](C)CO)C(=O)c2ccccc2-c2ccccc2CO[C@H]1CN(C)S(=O)(=O)c1ccc(C(F)(F)F)cc1 | -2 | . | -11 | 8 | 4
C[C@H](CO)N1C[C@H](C)[C@@H](CN(C)C(=O)NC2CCCCC2)Oc2ccc(NC(=O)Nc3ccccc3)cc2CC1=O | -2 | . | 46* | 1 | 2
N#C[C@@H]1[C@H](c2ccc(C#Cc3ccccc3F)cc2)[C@H](CO)N1C(=O)C1CCCC1 | -13 | . | -8 | 6 | -6
O=C(C1CC1)N1CC[C@@H]2[C@H]1c1cc(-c3ccc(F)cc3)ccc1N[C@@H]2CO | . | . | 122* | . | -1
Cc1ccc(CNC(=O)c2cc(-c3ccccc3)n(Cc3cc(C)no3)n2)cc1 | 0 | -11 | 5 | -1 | -2
CCOC(=O)C1=C(C)N(CCCC(=O)O)C(=O)NC1c1ccc(OC)cc1 (configuration not stated) | 9 | -3 | 3 | . | -3
O=C(C[C@@H]1CC[C@@H]2[C@H](COC[C@H](O)CN2Cc2cc(F)ccc2F)O1)N[C@@H]1CCN(Cc2ccccc2)C1 | 3 | . | -1 | 2 | 5
Cc1noc(C)c1NC(=O)N[C@H]1CC[C@@H](CCNC(=O)C2CCOCC2)O[C@H]1CO | 7 | . | 6 | -1 | -24
COCC(=O)N1[C@@H](CO)[C@@H]2c3ccccc3NC[C@@H]21 | 12 | . | -2 | -3 | -1
COc1ccc2c3c(n(C)c2c1)[C@@H](CO)N(C(=O)NC1CCCCC1)CC31CN(C)C1 | -10 | . | 32* | 2 | 3
O=C(C1CC1)N1C[C@@H]2[C@H](c3ccccc31)[C@H](CO)N2Cc1ccccc1Cl | 4 | . | 8 | 2 | -8
C[C@H]1CCCCO[C@H](CN(C)Cc2ccc(C(F)(F)F)cc2)[C@@H](C)CN([C@@H](C)CO)C(=O)c2cc(NS(=O)(=O)c3ccc(Cl)cc3)ccc2O1 | -3 | . | -1 | 19* | -3
CC(C)NC(=O)N(C)C[C@H]1Oc2ncc(-c3cccc(C#N)c3)cc2C(=O)N([C@H](C)CO)C[C@@H]1C | 0 | . | 7 | -7 | -4
C[C@@H]1CN([C@@H](C)CO)C(=O)c2cc(NS(=O)(=O)c3cn(C)cn3)ccc2O[C@@H](C)CCCCO[C@@H]1CN(C)Cc1ccc(C(F)(F)F)cc1 | -2 | . | . | 15* | -1
CN1CCCN(c2cc(-c3ccc4ccccc4c3)nc3ccnn23)CC1 | 139* | -9 | 4 | -5 | 9
CCOC(=O)C(C)OC(=O)C1=C(C)NC(=O)NC1c1ccc2c(c1)OCO2 (configuration not stated) | -9 | -4 | 1 | 20* | -1
SMILES | S100A4 MyoIIA | CaV13 FRET inh | DENV2 CPE rescue | SIRT5 block | MLL AF4-AF9 inh
O=[N+]([O-])c1ccc(N/N=C/c2ccccc2)c(F)c1 | 2 | -227 | -5 | -2 | 10
C[C@@H]1CN([C@H](C)CO)C(=O)Cc2cc(NC(=O)Cn3cnnn3)ccc2O[C@@H]1CN(C)Cc1ccc(C(=O)Nc2ccccc2N)cc1 | 2 | . | 112* | -3 | -3
CC(C)CC#Cc1ccc2c(c1)O[C@@H](CN(C)S(=O)(=O)c1cccc(F)c1)[C@@H](C)CN([C@H](C)CO)S2(=O)=O | 33 | . | -9 | 20* | -2
O=C(C[C@@H]1CC[C@H](NC(=O)Nc2cc(F)ccc2F)[C@@H](CO)O1)NCc1ccccn1 | -7 | . | 18 | 1 | 2
CCCC#Cc1ccc([C@@H]2[C@@H](CO)N(C(=O)C3CC3)[C@H]2C#N)cc1 | 34 | . | 63* | 4 | 0
CN(C)CC#Cc1ccc([C@@H]2[C@@H](CO)N3C(=O)CN(C(=O)c4cccnc4)C[C@H]23)cc1 | 8 | . | 11 | -5 | 2
COc1ccc(NC(=O)C2CCCN2S(=O)(=O)c2ccc(F)cc2)cc1 (configuration not stated) | -4 | -11 | -3 | . | 0
C[C@H](CO)N1C[C@H](C)[C@H](CN(C)C(=O)Nc2ccc(F)cc2)Oc2c(NC(=O)CCCCCC(=O)Nc3ccccc3N)cccc2C1=O | -4 | . | -2 | . | 1
CC(=O)N1[C@@H]2c3ccc(-c4ccccc4)c(=O)n3C[C@H]1[C@H](CO)[C@H]2C(=O)NC1Cc2ccccc2C1 | . | . | . | . | 1
CCCNC(=O)Nc1ccc2c(c1)C(=O)N(C)[C@@H]1CC[C@@H](CC(=O)NCc3ccccc3)O[C@H]1CO2 | -1 | . | 5 | -3 | -10
C#CCN(Cc1ccco1)C(=O)c1nnc2c3cc(OC)ccc3n(S(=O)(=O)c3ccc(OC)cc3)c2n1 | -7 | -4 | -2 | . | 2
COc1ccc2c3c([nH]c2c1)[C@@H](CO)N(Cc1ccccc1)CC31CN(S(C)(=O)=O)C1 | . | . | 0 | . | -1
CCCc1c(C(=O)Nc2cc(C(C)(C)C)on2)cnn1-c1ccccc1 | -3 | 3 | 29* | -4 | -4
O=C(C[C@@H]1CC[C@@H]2NC[C@H](O)COC[C@H]2O1)NCCc1ccncc1 | 8 | . | 0 | 1 | -2
O=C(NNCc1ccc(O)cc1)c1ccccc1Cl | -3 | -7 | 75* | -1 | -2
